High-throughput results from PubChem.
Compounds with a hit are over-represented: about 3.5% of the library has one in this group of screens.
PAFAH2 inh = PAFAH2 enzyme inhibitors, primary screen, biochemical, fluorescence polarization, human | recombinant PAFAH2, FP-rhodamine activity probe | inhibition, % at 3.39 µM | Platelet-activating factor acetylhydrolase 2, cytoplasmic (Homo sapiens), Q99487 | 340,000 compounds, 0.99% hits;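 active = inhibition above the mean over all tested compounds plus 3 SD, cut at about 30% in these data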;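 also: inhibitors block probe labeling of enzyme so polarization drops; 0% = enzyme with DMSO and 100% = wells lacking PAFAH2 protein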
PAFAH1B3 inh = PAFAH1B3 enzyme inhibitors, primary screen, biochemical, fluorescence polarization, human; Platelet-activating factor acetylhydrolase IB subunit alpha1 (Homo sapiens), Q15102; recombinant PAFAH1B3, FP-rhodamine probe; inhibition, % at 3.39 µM; 340,000 compounds, 0.28% hits; AID 492972, 2010;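 active = inhibition above the screen-wide average of all tested compounds plus 3 SD, cut at about 25% in these data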;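 also: 0% = enzyme with DMSO only and 100% = wells lacking PAFAH1B3 protein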
Target sequence (Q15102 whole entry, looked up): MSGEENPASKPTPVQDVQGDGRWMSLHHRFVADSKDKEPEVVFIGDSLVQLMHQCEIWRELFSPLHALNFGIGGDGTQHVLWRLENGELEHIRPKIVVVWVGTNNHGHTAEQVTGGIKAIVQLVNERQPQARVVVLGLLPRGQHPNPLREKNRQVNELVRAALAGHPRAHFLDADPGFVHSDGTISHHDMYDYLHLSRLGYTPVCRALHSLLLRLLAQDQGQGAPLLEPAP
pPAFAH FP inh = pPAFAH enzyme inhibitors, primary screen, biochemical, fluorescence polarization, human | inhibition, % at 3.39 µM | 330,000 compounds, 1.5% hits | recombinant pPAFAH, FP-rhodamine probe fluorescence polarization | Platelet-activating factor acetylhydrolase (Homo sapiens), Q13093;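 active = inhibition above the mean inhibition across the screen plus 3 SD, cut at about 25% in these data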;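 also: inhibitors block binding of the rhodamine activity-based probe so polarization drops; 0% = enzyme with DMSO and 100% = wells lacking pPAFAH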
PREPL inhibitor = PREPL enzyme inhibitors, primary screen, biochemical, fluorescence polarization; Prolyl endopeptidase-like (Homo sapiens), Q4J6C6; recombinant PREPL, fluorescence polarization activity-based probe; inhibition, % at 5.96 µM; 320,000 compounds, 0.68% hits; AID 2751, 2010; in the data active = inhibition above about 43%;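 also: 0% = enzyme with DMSO and 100% = wells lacking enzyme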
Apaf-1 inh = inhibitors of human Apaf-1 apoptosome, primary screen, biochemical, DEVD-Rh110 fluorescence, uHTS. reconstituted apoptosome caspase-3 activity. 330,000 compounds, 0.71% hits. inhibition, % at 20 µM. AID 489030, 2010; active = inhibition of at least 40% at 20 µM;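 also: plate controls were DMSO wells for no effect and DEVD-CHO caspase inhibitor wells for full effect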
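Assay system – apoptosome proteins · Medium – Hepes buffer, pH 7.5 · Also added – cytochrome c with DEVD-Rh110 · Timing – 30 min compound preincubation, 50 min activation, room temperature · Detection – Rh110 fluorescence, excitation 480 nm, emission 540 nm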
PAFAH1B2 inh = PAFAH1B2 enzyme inhibitors, primary screen, biochemical, fluorescence polarization, human; Platelet-activating factor acetylhydrolase IB subunit alpha2 (Homo sapiens), P68402; inhibition, % at 3.39 µM; recombinant PAFAH1B2, FP-rhodamine activity probe; 340,000 compounds, 1.2% hits;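 active = inhibition above the mean of all tested compounds plus 3 SD, cut at about 24% in these data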;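 also: 0% = enzyme with DMSO and 100% = wells lacking PAFAH1B2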
Target sequence (P68402 whole entry, looked up): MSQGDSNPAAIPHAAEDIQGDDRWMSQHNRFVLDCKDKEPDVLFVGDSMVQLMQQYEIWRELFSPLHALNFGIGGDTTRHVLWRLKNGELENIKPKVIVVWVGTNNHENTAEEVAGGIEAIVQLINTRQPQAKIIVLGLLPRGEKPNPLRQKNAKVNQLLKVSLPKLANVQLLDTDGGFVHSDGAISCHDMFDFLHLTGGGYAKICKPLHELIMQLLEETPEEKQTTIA
* hit, by the source's call; · = no result shown.

SMILES | PAFAH2 inh | PAFAH1B3 inh | pPAFAH FP inh | PREPL inhibitor | Apaf-1 inh | PAFAH1B2 inh
C=CC(=O)Nc1ccc(Nc2nc(NC3CCC(N(C)C)CC3)nc3c2ncn3C(C)C)cc1 (centres undefined) | 5.3 | 12.6 | 0.5 | 27.9 | 45.9* | 3.0
COc1ccc(O)c(N)c1 | · | · | · | · | 76.2* | ·
Cc1ccc(C(=O)ON=C2CCN(c3ccc([N+](=O)[O-])cc3)CC2)cc1 | 76.7* | 5.7 | 8.0 | 15.9 | 10.0 | 2.6
Cc1ccnc(NC(=O)CCCc2c[nH]c3ccccc23)c1 | -2.6 | 12.7 | 3.2 | 6.8 | 8.2 | 9.0
COc1ccc(Cl)cc1N(C(=O)c1ccco1)C(C(=O)NC1CCCC1)c1ccco1 (centres undefined) | -7.4 | 3.9 | 8.0 | -5.4 | 5.0 | 1.5
CCn1c(CSc2nnc(-c3cccnc3)n2-c2ccccc2C)nc2cc(C(=O)O)ccc21 | · | · | 42.4* | 49.3* | 5.0 | ·
COc1ccc2c(CC(=O)OCC(=O)Nc3cccc(C)c3)coc2c1 | -2.6 | 10.4 | 32.9* | 1.0 | -3.3 | -3.6
O=C(NCCN1CCOCC1)c1cccc(S(=O)(=O)N(Cc2ccccc2)c2ccccc2)c1 | 7.2 | 1.6 | 4.4 | -7.6 | 4.0 | 5.2
CC(Oc1ccc(Cl)cc1)C(=O)NNC(=S)NC(=O)c1ccco1 (centres undefined) | 6.3 | 3.0 | 0.2 | -2.0 | 7.7 | 25.8*
COc1ccc(CN2C(=O)c3ccccc3C2C(=O)NC2CCC(C)CC2)c(OC)c1 (centres undefined) | 1.2 | 10.6 | 10.7 | -0.1 | -7.8 | 25.7*
O=C(COC(=O)/C=C/c1cccc(C(F)(F)F)c1)Nc1ccc(Cl)cn1 | 1.0 | -1.1 | 1.8 | 14.9 | 2.0 | 1.7
Cc1[nH]c(=S)c(C#N)c(C)c1CC(=O)c1ccc(Br)cc1 | 5.3 | 8.6 | 7.1 | 9.7 | 1.0 | 1.6
COC(=O)c1cccc(N(CC(=O)NC2CCCC2)C(=O)CCC(=O)Nc2cc(C)on2)c1 | -0.6 | -1.8 | 3.9 | -1.9 | -1.8 | 3.2
COCCn1c(=O)[nH]c(=O)c2c1nc(-c1ccc(-c3ccc(Cl)cc3[N+](=O)[O-])o1)n2Cc1ccccc1 | 4.2 | 2.8 | 27.3* | 33.1 | 39.5 | 4.1
Cc1nc(S/C(=C/c2ccc(-c3ccc(Cl)cc3)o2)C(=O)O)n[nH]1 | 19.1 | 5.3 | 10.8 | 1.1 | 23.3 | 9.1
CCCCC(CC)c1nnc(NC(=O)c2cccs2)s1 (centres undefined) | 7.0 | 15.1 | · | · | · | 27.2*
COc1ccc(CCNC(=O)c2cccc(NS(=O)(=O)c3ccccc3F)c2)cc1OC | 0.8 | 10.5 | 8.2 | -5.1 | 11.6 | 2.7
O=C(Nc1ccc(N2CCCC2)cc1)c1ccc2ccccc2c1 | -0.6 | 4.3 | 33.6* | 12.7 | 17.4 | 2.7
Cc1ccc(S(=O)(=O)/N=C2/C=C(C3C(=O)CC(C)(C)CC3=O)C(=O)c3ccccc32)cc1 | -1.5 | 10.2 | 7.6 | 11.9 | 28.1 | 1.5
Cc1cccc2sc(NNC(=O)c3cc(=O)c4ccccc4o3)nc12 | 8.1 | 12.0 | 26.7* | 6.0 | 11.9 | 5.5
COc1ccc(OC)c(-c2oc3ccccc3c(=O)c2O)c1 | -1.3 | 5.8 | 5.1 | -5.1 | 3.4 | 1.4
CCOC(=O)Cc1csc(NC(=O)c2sc3nc4ccc(CC)cc4cc3c2N)n1 | -5.5 | -0.5 | 33.6* | 11.9 | 1.5 | 0.1
C#CCOCCOCCOCCNc1nc(N2CCN(C(=O)C([C@@H](C)O)n3cc([C@@H](N)CCCCN)nn3)CC2)nc(N2CCN(C(=O)[C@H](CCCCN)n3cc([C@@H](N)[C@H](C)CC)nn3)CC2)n1 (some centres undefined) | 2.9 | 3.0 | -3.4 | 27.0 | 30.0 | -0.3
CCN(CC)C(=O)C(=O)c1cccn1-c1ccc(C#N)cc1 | -4.0 | 2.2 | 1.9 | 7.9 | -18.0 | -0.3
